Reference: ChEMBL document CHEMBL1131376, “Steroidal and nonsteroidal sulfamates as potent inhibitors of steroid sulfatase” (J Med Chem, 1998)

Experiments:
[1] = target: T1, Steryl-sulfatase (Homo sapiens) (UniProt P08842); assay: In vitro inhibition of Estrone Sulfatase in placental microsomes at a concentration of 100 uM.; conditions: Placenta
T1 sequence (whole entry): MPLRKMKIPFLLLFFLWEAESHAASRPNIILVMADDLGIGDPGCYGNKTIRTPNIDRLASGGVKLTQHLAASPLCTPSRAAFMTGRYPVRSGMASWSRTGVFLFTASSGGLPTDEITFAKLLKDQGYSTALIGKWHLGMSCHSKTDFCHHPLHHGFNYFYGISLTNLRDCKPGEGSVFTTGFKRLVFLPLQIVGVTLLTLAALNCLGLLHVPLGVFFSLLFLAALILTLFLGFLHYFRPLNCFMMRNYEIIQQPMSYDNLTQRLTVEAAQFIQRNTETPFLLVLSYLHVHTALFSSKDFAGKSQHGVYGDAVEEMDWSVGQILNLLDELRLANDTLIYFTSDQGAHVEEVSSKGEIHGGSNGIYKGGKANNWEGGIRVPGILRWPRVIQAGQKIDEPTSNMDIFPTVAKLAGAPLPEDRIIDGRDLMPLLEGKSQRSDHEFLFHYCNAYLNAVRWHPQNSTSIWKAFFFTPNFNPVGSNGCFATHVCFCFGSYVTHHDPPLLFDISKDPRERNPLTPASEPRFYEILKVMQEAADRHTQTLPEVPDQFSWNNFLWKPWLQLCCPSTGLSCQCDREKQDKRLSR
Method in brief: (§1)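 Placental microsomes (100 000 g pellet; 125 µg protein/mL) incubated 30 min with [³H]estrone sulfate (4 × 10⁵ dpm) brought to 20 µM with unlabelled substrate, with or without inhibitor. Product extracted into toluene, with [4-¹⁴C]estrone to correct for procedural losses. % inhibition given as mean ± s.d. of triplicates.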

[2] = target: T1, Steryl-sulfatase (Homo sapiens); assay: In vitro inhibition of Estrone Sulfatase in placental microsomes at a concentration of 50 uM.; conditions: Placenta; method in brief: as §1
[3] = target: T1, Steryl-sulfatase (Homo sapiens); assay: In vitro inhibition of Estrone Sulfatase in placental microsomes at a concentration of 10 uM.; conditions: Placenta
[4] = target: T1, Steryl-sulfatase (Homo sapiens); assay: In vitro inhibition of Estrone Sulfatase in intact MCF-7 breast cancer cells at a concentration of 10 uM.; format: cell-based; conditions: MCF7
[5] = target: T1, Steryl-sulfatase (Homo sapiens); assay: In vitro inhibition of Estrone Sulfatase in intact MCF-7 breast cancer cells at a concentration of 1.0 uM.; format: cell-based; conditions: MCF7
[6] = target: T1, Steryl-sulfatase (Homo sapiens); assay: In vitro inhibition of Estrone Sulfatase in intact MCF-7 breast cancer cells at a concentration of 0.1 uM.; format: cell-based; conditions: MCF7

Cc1cc(=O)oc2cc(OS(N)(=O)=O)c(OS(N)(=O)=O)cc12
inhibition [1]: < 10%
inhibition [2]: < 10%
inhibition [3]: < 10%
inhibition [4]: 31.2%
inhibition [5]: < 10%
inhibition [6]: < 10%

NS(=O)(=O)Oc1ccc2c(c1)CCCC2
inhibition [1]: 12.5%
inhibition [2]: < 10%
inhibition [3]: < 10%
inhibition [4]: 78.8%
inhibition [5]: 56.7%
inhibition [6]: 51.7%

NS(=O)(=O)Oc1ccc2c(c1)CCC=C2
inhibition [1]: 34.5%
inhibition [2]: 33.2%
inhibition [3]: < 10%
inhibition [4]: 76.2%
inhibition [5]: 60.6%
inhibition [6]: 49%

NS(=O)(=O)Oc1cccc2c1CCC2=O
inhibition [1]: < 10%
inhibition [2]: < 10%
inhibition [3]: < 10%
inhibition [4]: 74.1%
inhibition [5]: 15.5%
inhibition [6]: < 10%

NS(=O)(=O)Oc1ccc2c(c1)CCCC2=O
inhibition [1]: 56.1%
inhibition [2]: 54.3%
inhibition [3]: 16.1%
inhibition [4]: 78.1%
inhibition [5]: 11.7%
inhibition [6]: < 10%

Cc1cc(=O)oc2cc(O)c(OS(N)(=O)=O)cc12
inhibition [1]: < 10%
inhibition [2]: < 10%
inhibition [3]: < 10%
inhibition [4]: < 10%
inhibition [5]: < 10%
inhibition [6]: < 10%

NS(=O)(=O)Oc1ccc2c(c1)CCC2=O
inhibition [1]: 50.3%
inhibition [2]: 37.7%
inhibition [3]: 19.6%
inhibition [4]: 71.3%
inhibition [5]: 22.6%
inhibition [6]: 13.5%

NS(=O)(=O)Oc1ccc2c(C(F)(F)F)cc(=O)oc2c1
inhibition [1]: 96.3%
inhibition [2]: 94.3%
inhibition [3]: 79.4%
inhibition [4]: 71.5%
inhibition [5]: 28.3%
inhibition [6]: 9.9%

COc1cc2ccc(=O)oc2cc1OS(N)(=O)=O
inhibition [1]: 69.9%
inhibition [2]: 42.9%
inhibition [3]: < 10%
inhibition [4]: 72.1%
inhibition [5]: 34.1%
inhibition [6]: 33.8%

NS(=O)(=O)Oc1ccc2ccc(=O)oc2c1
inhibition [1]: 94.4%
inhibition [2]: 91.9%
inhibition [3]: 78.2%
inhibition [4]: 90.4%
inhibition [5]: 66%
inhibition [6]: 23.9%

NS(=O)(=O)Oc1ccc2c(c1)OC(=O)CC2
inhibition [1]: 34.4%
inhibition [2]: 15%
inhibition [3]: < 10%
inhibition [4]: 28.5%
inhibition [5]: 30.2%
inhibition [6]: 12%

Cc1c(C)c2ccc(OS(N)(=O)=O)cc2oc1=O
inhibition [1]: 99.2%
inhibition [2]: 98.8%
inhibition [3]: 96.9%

Cc1cc(=O)oc2ccc(OS(N)(=O)=O)cc12
inhibition [1]: < 10%
inhibition [2]: < 10%
inhibition [3]: < 10%
inhibition [4]: 39.1%
inhibition [5]: 17.4%
inhibition [6]: < 10%

Cc1cc(=O)oc2cc(OS(N)(=O)=O)ccc12
inhibition [1]: 99%
inhibition [2]: 97.8%
inhibition [5]: 85.6%
inhibition [6]: 42.9%

NS(=O)(=O)Oc1ccc2c(c1)C(=O)CCC2
inhibition [1]: 27%
inhibition [2]: 16.5%
inhibition [3]: 12.3%
inhibition [4]: 93.5%
inhibition [5]: 47.8%
inhibition [6]: 10.4%

NS(=O)(=O)Oc1ccc2c(c1)OCC=C2
inhibition [1]: 47.2%
inhibition [2]: 36.9%
inhibition [3]: 19.9%
inhibition [4]: 99.3%
inhibition [5]: 68.2%
inhibition [6]: 11.4%

CC1CC(=O)Oc2cc(OS(N)(=O)=O)ccc21 (centres undefined)
inhibition [1]: 82.1%
inhibition [2]: 70.6%
inhibition [3]: 53.4%
inhibition [4]: 32.3%
inhibition [5]: < 10%
inhibition [6]: < 10%

NS(=O)(=O)Oc1ccc2c(c1)C(=O)CC2
inhibition [1]: < 10%
inhibition [2]: < 10%
inhibition [3]: < 10%
inhibition [4]: 99%
inhibition [5]: 91%
inhibition [6]: 33%

Cc1c(C)c2ccc(OS(N)(=O)=O)c(C)c2oc1=O
inhibition [1]: 12.5%
inhibition [2]: 11.5%
inhibition [3]: 17.4%
inhibition [4]: 75.1%
inhibition [5]: 46.4%
inhibition [6]: 9.3%
